Legend:
Rattus norvegicus [1] = assay: Evaluated for inhibition of basal gastric acid secretion in pyolus-ligated rats after intraduodenal administration; settings: Stomach, id
Rattus norvegicus [2] = assay: Effect on gastric mucosal blood flow 15 minutes before dosing of HCl and aspirin after drug dosing at 32 mg/kg intragastrically; assay type: functional, Gastric mucosa; settings: route intragastric
How it was run: (§1)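 Male rats, five per group, test drug suspended in 0.1% MC given intragastrically. Aspirin 200 mg/kg in 0.2 N HCl/0.1% MC (0.2 mL) given ig 15 min later. […] Reported as mean ± SEM and % of initial.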

Rattus norvegicus [3] = assay: Effective dose against aspirin induced gastric lesions in rats after peroral administration; assay type: functional; settings: Stomach, po
How it was run: (§2)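 Male SD rats (~200 g), fasted 24 h. Test compound given orally in 0.1% MC, then aspirin 200 mg/kg in 0.2 N HCl/0.1% MC (10 mL/kg) orally 30 min later. Rats killed 1 h after aspirin. Ulcer index is the summed lesion length (mm); % inhibition is relative to controls. Seven rats per group for screening; ED50 by probit from three doses, ten rats per dose.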

Rattus norvegicus [4] = assay: Effect on gastric mucosal blood flow 60 minutes after administration of HCl and aspirin after drug dosing at 10 mg/kg intragastrically; assay type: functional, Gastric mucosa; settings: route intragastric
How it was run: as §1

Canis familiaris [5] = assay: Evaluated against tetragastrin stimulated gastric acid secretion in conscious Hiedenhain-pouch dogs at a dose of 0.32 mg/kg, po; assay type: functional; settings: Canis lupus familiaris, Stomach
How it was run: (§3)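 Beagle Heidenhain-pouch dogs, 8–13 kg, oral dosing. Acid concentration titrated to pH 7 with 0.1 N NaOH; total acid output is volume × concentration. Change is relative to predosing output. ED50 by probit from three or four doses, three or four dogs per dose.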

Rattus norvegicus [6] = assay: Effect on gastric mucosal blood flow 30 minutes after administration of HCl and aspirin after drug dosing at 10 mg/kg intragastrically; assay type: functional, Gastric mucosa; settings: route intragastric
How it was run: as §1

[7] = molecular target: Histamine H2 receptor (Cavia porcellus) (UniProt P47747); assay: H2 receptor antagonistic activity against histamine stimulated chronotropic response in isolated guinea pig right atrium at 1x10E-6 g/mL.; assay type: functional, tissue-based; settings: Cardiac atrium
How it was run: (§4)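 Guinea pig atrial strip under 0.3–0.6 g tension in Tyrode solution, 30 °C, gassed with 95% O2-5% CO2. Beating rate recorded. Histamine HCl 1 × 10-6 g/mL given; after washout, test compound added (single-concentration screen 1 × 10-6 g/mL) and histamine response compared before and 30 min after dosing. IC50 from three doses by probit analysis, three atria per dose.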

Rattus norvegicus [8] = assay: Effect on gastric mucosal blood flow at basal value which is 15 minutes before dosing of drugs at 32 mg/kg intragastrically; assay type: functional, Gastric mucosa; settings: route intragastric
How it was run: as §1

Rattus norvegicus [9] = assay: Effect on gastric mucosal blood flow at basal value which is 15 minutes before dosing of drugs at 10 mg/kg intragastrically; assay type: functional, Gastric mucosa; settings: route intragastric
How it was run: as §1

Rattus norvegicus [10] = assay: Effect on gastric mucosal blood flow 15 minutes before dosing of HCl and aspirin after drug dosing at 10 mg/kg intragastrically; assay type: functional, Gastric mucosa; settings: route intragastric
How it was run: as §1

Canis familiaris [11] = assay: Effective dose against tetragastrin stimulated gastric acid secretion in conscious Hiedenhain-pouch dogs after peroral administration; assay type: functional; settings: Canis lupus familiaris, Stomach, po
How it was run: as §3

Rattus norvegicus [12] = assay: Effective dose against indomethacin induced gastric lesions in rats after peroral administration; assay type: functional; settings: Stomach, po
How it was run: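 Male SD rats (~200 g), fasted 24 h, dosed orally with test compound in 0.1% MC, ten per group. Indomethacin 5 mg/kg in 0.1% MC given orally 30 min later, then 0.35 N HCl (5 mL/kg) orally after 1 h. Killed 1 h after that. Ulcer index is the summed lesion length. ED50 by probit from three doses.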

Rattus norvegicus [13] = assay: Effect on gastric mucosal blood flow 30 minutes after administration of HCl and aspirin after drug dosing at 32 mg/kg intragastrically; assay type: functional, Gastric mucosa; settings: route intragastric
How it was run: as §1

Rattus norvegicus [14] = assay: Inhibition of histamine stimulated gastric acid secretion in lumen perfused anaesthetized rats after 1 mg/kg intravenous dose; assay type: functional; settings: Stomach
How it was run: (§5)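 Male SD rats (~250 g), fasted 24 h, urethane 1.25 g/kg ip. Stomach lumen perfused with saline; perfusate titrated with 25 mM NaOH. Histamine infused iv at 3 mg/kg/h. At plateau, compound given iv at 1 mg/kg. Result expressed as maximal inhibition of acid output; n = 2.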

Rattus norvegicus [15] = assay: Effect on gastric mucosal blood flow 60 minutes after administration of HCl and aspirin after drug dosing at 32 mg/kg intragastrically; assay type: functional, Gastric mucosa; settings: route intragastric
How it was run: as §1

Rattus norvegicus [16] = assay: Inhibition of aspirin induced gastric lesions in rats after peroral dose of 32 mg/kg; assay type: functional; settings: Stomach, route oral
How it was run: as §2

Histamine H2 receptor = Histamine H2 receptor (Cavia porcellus, UniProt P47747); assay: Compound was tested for H2 receptor antagonistic activity against histamine stimulated chronotropic response in isolated guinea pig right atrium; assay type: functional, tissue-based, Cardiac atrium
How it was run: as §4

Canis familiaris [17] = assay: Evaluated against tetragastrin stimulated gastric acid secretion in conscious Hiedenhain-pouch dogs at a dose of 0.32 mg/Kg, po; assay type: functional; settings: Canis lupus familiaris, Stomach
How it was run: as §3

Rattus norvegicus [18] = assay: Effect on gastric mucosal blood flow 30 minutes after administration of HCl and aspirin after drug dosing at 100 mg/kg intragastrically; assay type: functional, Gastric mucosa; settings: route intragastric
How it was run: as §1

Rattus norvegicus [19] = assay: Effect on gastric mucosal blood flow 60 minutes after administration of HCl and aspirin after drug dosing at 100 mg/kg intragastrically; assay type: functional, Gastric mucosa; settings: route intragastric
How it was run: as §1

Rattus norvegicus [20] = assay: Evaluated for inhibition of basal gastric acid secretion on pyolus-ligated rats after intraduodenal administration; settings: Stomach, id
Rattus norvegicus [21] = assay: Evaluated against histamine stimulated gastric acid secretion in lumen perfused anaesthetized rats after 1 mg/kg intravenous dose; assay type: functional; settings: Stomach
How it was run: as §5

Rattus norvegicus [22] = assay: Effect on gastric mucosal blood flow 15 minutes before dosing of HCl and aspirin after drug dosing at 100 mg/kg intragastrically; assay type: functional, Gastric mucosa; settings: route intragastric
How it was run: as §1

Rattus norvegicus [23] = assay: Effect on gastric mucosal blood flow at basal value which is 15 minutes before dosing of drugs at 100 mg/kg intragastrically; assay type: functional, Gastric mucosa; settings: route intragastric
How it was run: as §1

Sequence of Histamine H2 receptor (Cavia porcellus) (P47747 whole entry): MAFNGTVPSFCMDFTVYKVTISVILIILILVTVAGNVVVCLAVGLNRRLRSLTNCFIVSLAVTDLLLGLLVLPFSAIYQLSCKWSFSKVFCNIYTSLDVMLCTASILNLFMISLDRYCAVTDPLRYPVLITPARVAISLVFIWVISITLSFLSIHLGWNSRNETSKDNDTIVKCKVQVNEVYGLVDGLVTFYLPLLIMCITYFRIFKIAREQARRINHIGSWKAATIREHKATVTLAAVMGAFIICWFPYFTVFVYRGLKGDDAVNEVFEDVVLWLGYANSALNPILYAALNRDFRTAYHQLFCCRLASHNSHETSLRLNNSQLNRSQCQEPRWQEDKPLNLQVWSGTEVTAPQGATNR
Sequence of Histamine H2 receptor (P47747 whole entry): as above

| inhibition [7] [%] | SMILES | inhibition in vivo at 0.32 mg/kg (Canis familiaris [5]) [%] | inhibition in vivo at 1 mg/kg (Rattus norvegicus [14]) [%] | inhibition in vivo at 32 mg/kg (Rattus norvegicus [16]) [%] | further results |
| --- | --- | --- | --- | --- | --- |
| 66 | CC(=O)NCc1cccc(-c2csc(N=C(N)N)n2)n1.Cl | 95 | 82 | 68 | ED50 (Rattus norvegicus [1]): 12.6 mg/kg; Flow rate (Rattus norvegicus [2]): 65.3 ml min-1 100g-1; ED50 (Rattus norvegicus [3]): 13.3 mg/kg; Flow rate (Rattus norvegicus [4]): 61 ml min-1 100g-1; Flow rate (Rattus norvegicus [6]): 67.9 ml min-1 100g-1; Flow rate (Rattus norvegicus [8]): 58.9 ml min-1 100g-1; Flow rate (Rattus norvegicus [9]): 70.4 ml min-1 100g-1; Flow rate (Rattus norvegicus [10]): 70.2 ml min-1 100g-1; ED50 (Canis familiaris [11]): 0.063 mg/kg; ED50 (Rattus norvegicus [12]): 6.5 mg/kg; Flow rate (Rattus norvegicus [13]): 63.1 ml min-1 100g-1; Flow rate (Rattus norvegicus [15]): 60.4 ml min-1 100g-1; IC50 (Histamine H2 receptor): 1300 nM |
| 29 | C/N=C(/NCc1cccc(-c2csc(N=C(N)N)n2)n1)NS(C)(=O)=O | – | 24 | 10 | – |
| 100 | N=C(N)Nc1nc(-c2cccc(CNC(N)=O)n2)cs1 | 78 | 98 | 34 | – |
| – | CC(=O)NCc1cc(-c2csc(N=C(N)N)n2)ccn1 | – | 40 | 42 | – |
| 32 | N=C(N)Nc1nc(-c2cccc(CNC(=O)C3CCOC3)n2)cs1 (stereo not drawn) | – | 51 | 42 | – |
| 13 | N=C(N)Nc1nc(-c2cccc(CNC(=O)c3ccco3)n2)cs1 | – | 34 | 69 | – |
| 32 | N=C(N)Nc1nc(-c2cccc(CNC(=O)C3CCCC3)n2)cs1 | 22 | 67 | 92 | – |
| 72 | N=C(N)Nc1nc(-c2cccc(CNC(=O)C(F)(F)F)n2)cs1 | – | 43 | 43 | – |
| 84 | N=C(N)Nc1nc(-c2ccc(CC(=N)NS(N)(=O)=O)o2)cs1 | 92 | 99 | 49 | – |
| 44 | CNC(=C[N+](=O)[O-])NCCSCc1ccc(CN(C)C)o1 [RANITIDINE] | – | – | 3 | inhibition in vivo at 0.32 mg/kg (Canis familiaris [17]): 41%; ED50 (Rattus norvegicus [3]): > 100 mg/kg; Flow rate (Rattus norvegicus [18]): 53.4 ml min-1 100g-1; Flow rate (Rattus norvegicus [19]): 55.4 ml min-1 100g-1; ED50 (Rattus norvegicus [20]): 30.5 mg/kg; inhibition in vivo at 1 mg/kg (Rattus norvegicus [21]): 72%; ED50 (Canis familiaris [11]): 0.3 mg/kg; Flow rate (Rattus norvegicus [22]): 82.3 ml min-1 100g-1; Flow rate (Rattus norvegicus [23]): 85.3 ml min-1 100g-1; IC50 (Histamine H2 receptor): 3400 nM |
| 23 | N=C(N)Nc1nc(-c2cccc(CNC(=O)C3CCCCC3)n2)cs1 | – | 23 | 62 | – |
| 4 | CCS(=O)(=O)N/C=N\Cc1cccc(-c2csc(N=C(N)N)n2)n1 | – | -18 | 1 | – |
| 87 | NC(N)=Nc1nc(CSCC/C(N)=N/S(N)(=O)=O)cs1 [FAMOTIDINE] | 96 | 96 | 22 | ED50 (Rattus norvegicus [1]): 3.5 mg/kg; Flow rate (Rattus norvegicus [2]): 60.5 ml min-1 100g-1; ED50 (Rattus norvegicus [3]): > 100 mg/kg; Flow rate (Rattus norvegicus [4]): 50.5 ml min-1 100g-1; Flow rate (Rattus norvegicus [6]): 62.5 ml min-1 100g-1; Flow rate (Rattus norvegicus [8]): 58.4 ml min-1 100g-1; Flow rate (Rattus norvegicus [9]): 68.6 ml min-1 100g-1; Flow rate (Rattus norvegicus [10]): 73 ml min-1 100g-1; ED50 (Canis familiaris [11]): 0.042 mg/kg; ED50 (Rattus norvegicus [12]): > 100 mg/kg; Flow rate (Rattus norvegicus [13]): 46.9 ml min-1 100g-1; Flow rate (Rattus norvegicus [15]): 43.4 ml min-1 100g-1 |
| 25 | CCCC(=O)NCc1cccc(-c2csc(N=C(N)N)n2)n1 | – | 71 | 56 | – |
| -14 | CN/C(=C\[N+](=O)[O-])NCc1cccc(-c2csc(N=C(N)N)n2)n1 | – | 18 | -27 | – |
| – | CC(C)(C)C(=O)NCc1cccc(-c2csc(N=C(N)N)n2)n1 | – | 22 | 58 | – |
| 60 | N=C(N)Nc1nc(-c2cccc(CNC(=O)C3CC3)n2)cs1 | 48 | 91 | 62 | – |
| 13 | N=C(N)Nc1nc(-c2cccc(CNC(=O)C3CCCCCC3)n2)cs1 | 67 | 43 | 93 | – |
